{"source": "ChEMBL document CHEMBL6114936", "about": "“S-MGBs bearing amidine tail groups are potent, selective antiplasmodial agents” (RSC Med Chem, 2025)", "key": {"[1]": {"experiment": "Cytotoxicity against HEK293 cells assessed as cell growth inhibition measured after 72 hrs by resazurin dye based fluorescence assay relative to IC50", "assay_type": "toxicity", "conditions": "human", "method_in_brief": "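HEK293 cells grown in DMEM with 10% FBS and exposed to compound for 72 h at 37 °C, 5% CO2. Medium was then replaced with 44 μM resazurin, incubated 5–6 h more, and fluorescence read at 530/595 nm. Top concentration 80 μM. Curves were duplicate, 11-point dose response.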"}, "[2]": {"experiment": "Selectivity index, ratio of IC50 for HEK293 cells to IC50 for antiplasmodial activity against ring stage chloroquine-sensitive Plasmodium falciparum 3D7", "assay_type": "toxicity, cell-based", "conditions": "human, read-out: Ratio IC50", "method_in_brief": "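SI is HEK293 IC50 divided by P. falciparum 3D7 IC50. Parasites were sorbitol-synchronized twice, and rings were exposed 72 h at 37 °C (90% N2, 5% CO2, 5% O2), then DAPI-stained and imaged confocally. […] Where no accurate HEK293 IC50 was obtained, a relative IC50 or the top concentration was used and SI reported as a bound.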"}, "DNA [3]": {"test_system": "DNA", "experiment": "Binding affinity to 5'-CGCATATATGCG-3' DNA (unknown origin) assessed as bound as dimer [DS + 2 M] in charge states 5- and 4- at 100 uM by native mass spectrometry", "assay_type": "nucleic-acid assay", "method_in_brief": "(§1)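 Final sample: 9 μM DNA, 100 μM KCl, 100 μM S-MGB, 1% DMSO in 150 mM ammonium acetate pH 7. DNA with 1% DMSO and no ligand served as control. Sprayed in negative mode at 1.0–1.2 kV. Free, monomer- and dimer-bound DS species were read by charge state.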"}, "DNA [4]": {"test_system": "DNA", "experiment": "Binding affinity to 5'-CGCATATATGCG-3' DNA (unknown origin) assessed as bound as monomer [DS + 1 M] in charge states 5- at 100 uM by native mass spectrometry", "assay_type": "nucleic-acid assay", "method_in_brief": "as §1"}, "[5]": {"experiment": "Selectivity ratio of IC50 for antiplasmodial activity against ring stage chloroquine-resistant Plasmodium falciparum Dd2 to IC50 for antiplasmodial activity against ring stage chloroquine-sensitive Plasmodium falciparum 3D7", "assay_type": "functional", "method_in_brief": "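Ring-stage P. falciparum Dd2 and 3D7, twice sorbitol-synchronised, in RPMI-1640 with 25 mM HEPES, 5% human AB serum, Albumax II, hypoxanthine. Exposed 72 h at 37 °C (90% N2/5% CO2/5% O2), 11-point dose response. DAPI stain, confocal imaging, % inhibition against in-plate controls, four-parameter IC50. Two independent duplicate runs. Ratio is Dd2 IC50/3D7 IC50.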"}, "DNA [6]": {"test_system": "DNA", "experiment": "Binding affinity to 5'-CGCATATATGCG-3' DNA (unknown origin) assessed as appearance of small m/z peak corresponding to free ds DNA oligo at 100 uM by native mass spectrometry", "assay_type": "nucleic-acid assay", "method_in_brief": "as §1"}}, "note": "Activity calls are given as the source filed them. No cut-off for these calls is given here.", "data": [{"compound": "Cn1cc(NC(=O)c2cc(NC(=O)c3ccc(/C=C/c4ccc5nsnc5c4)cc3)cn2C)cc1C(=O)NCCN1CCOCC1", "values": [{"measurement": "IC50 at 72 h", "setting": "[1]", "value": 11, "unit": "µM"}]}, {"compound": "Cn1cc(NC(=O)c2cc(NC(=O)c3ccc(/C=C/c4ccncc4)cc3)cn2C)cc1C(=O)NCCC(=N)N", "values": [{"measurement": "selectivity ratio", "setting": "[2]", "value": "> 613"}, {"measurement": "Activity", "setting": "DNA [3]", "value": "Active"}, {"measurement": "Activity", "setting": "DNA [4]", "value": "inactive"}, {"measurement": "IC50 at 72 h", "setting": "[1]", "value": 40, "unit": "µM"}]}, {"compound": "Cn1cc(NC(=O)c2cc(NC(=O)c3ccc(/C=C/c4cccc(F)c4)cc3)cn2C)cc1C(=O)NCCC(=N)N", "values": [{"measurement": "IC50 at 72 h", "setting": "[1]", "value": 40, "unit": "µM"}]}, {"compound": "COc1cccc(/C=C/c2ccc(C(=O)Nc3cc(C(=O)Nc4cc(C(=O)NCCN(C)C)n(C)c4)n(C)c3)cc2)c1", "values": [{"measurement": "IC50 at 72 h", "setting": "[1]", "value": 20, "unit": "µM"}]}, {"compound": "Cn1cc(NC(=O)c2cc(NC(=O)c3ccc(/C=C/c4ccc(F)cc4)cc3)cn2C)cc1C(=O)NCCC(=N)N", "values": [{"measurement": "IC50 at 72 h", "setting": "[1]", "value": 40, "unit": "µM"}]}, {"compound": "CCc1nc(N)nc(N)c1-c1ccc(Cl)cc1", "note": "[PYRIMETHAMINE]", "values": [{"measurement": "Ratio IC50", "setting": "[5]", "value": ">29740"}]}, {"compound": "COc1ccc(/C=C/c2ccc(C(=O)Nc3cc(C(=O)Nc4cc(C(=O)NCCC(=N)N)n(C)c4)n(C)c3)cc2)cc1.O=C(O)C(F)(F)F", "values": [{"measurement": "Ratio IC50", "setting": "[5]", "value": 1.4}, {"measurement": "IC50 at 72 h", "setting": "[1]", "value": 40, "unit": "µM"}]}, {"compound": "COc1cccc(/C=C/c2ccc(C(=O)Nc3cc(C(=O)Nc4cc(C(=O)NCCCN(C)C)n(C)c4)n(C)c3)cc2)c1", "values": [{"measurement": "selectivity ratio", "setting": "[2]", "value": "> 195"}, {"measurement": "IC50 at 72 h", "setting": "[1]", "value": 35, "unit": "µM"}]}, {"compound": "Cn1cc(NC(=O)c2cc(NC(=O)c3ccc(/C=C/C(=O)Nc4ccccc4O)cc3)cn2C)cc1C(=O)NCCC(=N)N", "values": [{"measurement": "IC50 at 72 h", "setting": "[1]", "value": 40, "unit": "µM"}]}, {"compound": "CN(C)CCCNC(=O)c1cc(NC(=O)c2cc(NC(=O)c3cc(NC(=N)c4cc5ccccc5cn4)cn3C)cn2C)cn1C", "values": [{"measurement": "IC50 at 72 h", "setting": "[1]", "value": 21, "unit": "µM"}]}, {"compound": "Cn1cc(NC(=O)c2cc(NC(=O)c3ccc(NC(=O)c4cccc(F)c4)cc3)cn2C)cc1C(=O)NCCC(=N)N", "values": [{"measurement": "IC50 at 72 h", "setting": "[1]", "value": 40, "unit": "µM"}]}, {"compound": "Cn1cc(NC(=O)c2cc(NC(=O)c3ccc(/C=C/c4ccc5ccccc5c4)cc3)cn2C)cc1C(=O)NCCC(=N)N", "values": [{"measurement": "selectivity ratio", "setting": "[2]", "value": "> 265"}, {"measurement": "Activity", "setting": "DNA [3]", "value": "Active"}, {"measurement": "Activity", "setting": "DNA [4]", "value": "Active"}, {"measurement": "Activity", "setting": "DNA [6]", "value": "Active"}, {"measurement": "IC50 at 72 h", "setting": "[1]", "value": 80, "unit": "µM"}]}, {"compound": "CC(C)CCc1sc(NC(=O)c2cc(NC(=O)c3cc(NC(=O)c4cccc(F)c4)cn3C)cn2C)nc1C(=O)NCCCN(C)C", "values": [{"measurement": "IC50 at 72 h", "setting": "[1]", "value": 40, "unit": "µM"}]}, {"compound": "COc1cccc(/C=C/c2ccc(C(=O)Nc3cc(C(=O)Nc4cc(C(=O)NCCC(=N)N)n(C)c4)n(C)c3)cn2)c1", "values": [{"measurement": "selectivity ratio", "setting": "[2]", "value": "> 336"}, {"measurement": "Activity", "setting": "DNA [3]", "value": "Active"}, {"measurement": "Activity", "setting": "DNA [4]", "value": "inactive"}, {"measurement": "IC50 at 72 h", "setting": "[1]", "value": 45, "unit": "µM"}]}, {"compound": "Cn1cc(NC(=O)c2cc(NC(=O)c3ccc(NC(=O)c4ccc(F)cc4)cc3)cn2C)cc1C(=O)NCCC(=N)N", "values": [{"measurement": "IC50 at 72 h", "setting": "[1]", "value": 35, "unit": "µM"}]}, {"compound": "CC(C)CCn1cc(NC(=O)c2cc(NC(=O)c3cc(NC(=N)c4cc5ccccc5cn4)cn3C)cn2C)cc1C(=O)NCCCN(C)C", "values": [{"measurement": "IC50 at 72 h", "setting": "[1]", "value": 40, "unit": "µM"}]}, {"compound": "Cn1cc(NC(=O)c2cc(NC(=O)c3ccc(/C=C/c4ccc(C(F)(F)F)cc4)cc3)cn2C)cc1C(=O)NCCN1CCOCC1", "values": [{"measurement": "IC50 at 72 h", "setting": "[1]", "value": 40, "unit": "µM"}]}]}
